Screening results as filed in PubChem.
PLAP activator = activators of human placental alkaline phosphatase; P05187; purified PLAP enzyme, luminescent substrate read-out; active compounds read high; activation fold at 20 µM; hit rate 1.2% among 96,000; in the data active means activation fold above about 2
Target sequence (P05187 whole entry, looked up): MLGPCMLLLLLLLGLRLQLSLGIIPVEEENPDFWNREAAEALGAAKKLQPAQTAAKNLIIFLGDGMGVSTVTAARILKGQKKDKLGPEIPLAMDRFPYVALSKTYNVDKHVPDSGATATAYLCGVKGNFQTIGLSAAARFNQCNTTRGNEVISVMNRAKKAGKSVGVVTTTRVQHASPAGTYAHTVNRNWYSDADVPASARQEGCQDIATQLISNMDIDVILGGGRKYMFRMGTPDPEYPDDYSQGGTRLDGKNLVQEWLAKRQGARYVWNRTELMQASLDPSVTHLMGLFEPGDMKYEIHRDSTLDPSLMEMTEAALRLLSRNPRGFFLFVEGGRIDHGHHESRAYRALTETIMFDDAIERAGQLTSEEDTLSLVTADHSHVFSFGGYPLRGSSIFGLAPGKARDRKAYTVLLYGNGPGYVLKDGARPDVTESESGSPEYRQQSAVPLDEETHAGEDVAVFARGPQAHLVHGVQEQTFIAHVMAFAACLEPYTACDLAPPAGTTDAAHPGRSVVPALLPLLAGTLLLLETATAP
Ecoli WT expand = E. coli BW25113 growth inhibition, expanded screen. hit rate 0.15% among 98,000. growth inhibition, % at 100 µM. OD600 absorbance;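 active means growth inhibition above about 50% at one test dose, limit read from the data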;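 further: growth measured after 20 h incubation at 37 °C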
Ecoli tolC = E. coli tolC mutant growth inhibition; E. coli BW25113 tolC mutant growth, OD615; growth inhibition, % at 10 µM (by protocol); hit rate 2.2% among 65,000; AID 573;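 active means growth inhibition at or above a cutoff equal to the mean over every tested compound plus 3 SD, cut at about 60% in these data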;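 further: growth measured after 20 h incubation at 37 °C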
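test system = E. coli BW25113 ΔtolC::kan bacteria | medium = LB with kanamycin 50 µg/mL | signal = OD at 615 nm | schedule = 37 °C, 20 h exposure | evaluation = % inhibition of E. coli growth | compound dosing = one dose of 10 µM final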
PostGolgi ctrl = yeast control strain growth, post-Golgi counter-screen. inhibition, % at 10 µM. efflux-deficient yeast background strain, growth absorbance A615, 16 h. hit rate 5% among 98,000. AID 738
PostGolgi yeast = growth inhibition of a yeast mutant, post-Golgi transport screen. post-Golgi transport phenotypic cell assay. inhibition, % at 10 µM. hit rate 0.9% among 98,000. AID 739;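 further: yeast cells grown in 1536-well plates; yeast grown about 18 h at 30C before absorbance read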
Numbers without * were called inactive; x = no result given. An excerpt weighted towards active compounds, which were near 7.2% of everything screened. Unless noted, no stated cut-off is given here; in the data, active means inhibition above about 30%; inactive means the rest.

SMILES | PLAP activator | Ecoli WT expand | Ecoli tolC | PostGolgi ctrl | PostGolgi yeast
CCn1cnc2c1c(=O)n(Cc1csc(-c3ccccc3)n1)c(=O)n2Cc1ccccc1 | 1.5 | -4 | 32 | 48* | -2
COc1cnc(N(C)C)nc1Sc1ccc(Cl)cc1 | 1 | 3 | x | 7 | -5
Cc1ccc(S(=O)(=O)N2CCC(C(=O)N[C@H](C(=O)NC3CCS(=O)(=O)C3)C(C)C)CC2)cc1 (some centres undefined) | 1.1 | -7 | x | 8 | -1
Fc1ccc2nc3n(c2c1F)CCCCCC3 | 1.1 | 2 | 12 | 40* | 1
COc1cccc(CNC(=O)C2CCN(Cc3cnn(-c4ccccc4)c3-n3cccc3)CC2)c1 | 2.2* | 6 | 1 | 2 | 2
C=CCNC(=O)c1ccc(C(=O)c2ccccc2)cc1 | 0.8 | 6 | 4 | 4 | -1
CCCn1nnc(NC(=S)NC(=O)CC)n1 | 0.9 | -2 | x | 5 | -3
CCOC(=O)c1sc(NC(=O)c2cc(-c3ccccc3C)nc3ccccc23)c(C#N)c1C | 1.7 | 2 | x | 12 | 10
CCC(C)c1ccc(OCCN2CCCC2)cc1 (centres undefined) | 0.9 | -2 | x | 36* | 7
CN(CC(=O)Nc1ccc(C#N)cc1)Cc1ccc(Cl)c(Cl)c1 | 0.9 | -1 | x | 34* | 4
COc1ccc(-n2cnnc2SCc2ncc(-c3ccccc3)o2)cc1 | 0.9 | -7 | 16 | 13 | -3
Cc1ccc(CSc2nc3ccncc3[nH]2)cc1 | 2.7* | 13 | x | 5 | -4
COc1ccc(-c2nnc3c4ccccc4c(C)nn23)cc1 | 1.5 | -18 | x | 44* | 1
COc1ccc(OC)c(-c2cc(C3CCN(c4cc(Cl)nc(N)n4)CC3)[nH]n2)c1 | 1.3 | -2 | x | 34* | -4
CC1CCN(C(=O)CSCC(=O)Nc2nc(-c3cccs3)cs2)CC1 | x | -12 | 44 | 65* | -1
CN1CCN(Cc2cc(COCc3ccccc3)c3cccnc3c2O)CC1 | 2.2* | 22 | 5 | 29 | -12
Oc1c(C(c2cccc(F)c2)N2CCN(Cc3ccccc3)CC2)sc2ncnn12 (centres undefined) | x | 3 | 1 | 7 | 4
CCCCOC(=O)Nc1ccc(C(=O)OC)cc1 | 0.9 | -6 | -16 | -1 | 2
Cc1c(NC(=O)C(C)Sc2nc3ccccc3c(=O)n2CCO)c(=O)n(-c2ccccc2)n1C (centres undefined) | 1.9 | 1 | -16 | -6 | -6
CC(C)CN(C(=O)CSc1nncs1)c1c(N)n(CC(C)C)c(=O)[nH]c1=O | 1 | -5 | x | 0 | -1
N#Cc1nc(COc2ccccc2)oc1N1CCCCC1 | 1 | -2 | 12 | 3 | 5
Cc1ccc2cc(C#N)c(N3CCCN(C(=O)C4CCCO4)CC3)nc2c1C (centres undefined) | 1.4 | 0 | 12 | 18 | -1
COc1cc(C(c2c(C)[nH][nH]c2=O)c2c(C)[nH][nH]c2=O)ccc1OS(=O)(=O)c1ccc(C)cc1 | 2.9* | -6 | x | 8 | -3
Nc1c(C(=O)NCCN2CCOCC2)c2nc3ccccc3nc2n1-c1cccc(F)c1 | 2* | 0 | 7 | 8 | 3
CN(C)c1ccnc2sc(C(N)=O)c(N)c12 | 0.9 | 4 | x | 6 | -9
SMILES | PLAP activator | Ecoli WT expand | Ecoli tolC | PostGolgi ctrl | PostGolgi yeast
O=C(c1ccccc1)c1nc2ccccc2n(CCCn2c(=O)c(C(=O)c3ccccc3)nc3ccccc32)c1=O | 1 | -15 | x | -10 | 2
Cc1sc(NC(=O)CN2CCOCC2)nc1-c1ccc2c(c1)CCN2S(=O)(=O)c1ccccc1 | 1.8 | -12 | x | 3 | 2
Nc1nc(Cl)cc(N2CCC(c3cc(-c4ccc(Cl)cc4)n[nH]3)CC2)n1 | 0.8 | 0 | x | 102* | 16
COc1ccc(C2SCC(=O)N2CC23CC4CC(CC(C4)C2)C3)cc1 (centres undefined) | 1.2 | -8 | x | 60* | 16
CCOC(=O)c1cc(C#N)c(Oc2ccccc2OC)nc1-c1ccccc1 | 1.4 | -20 | x | 27 | 4
CC1=CC(C)(C)N2C(=O)C3(SCC(=O)N3c3ccc(O)cc3)c3cc(C)cc1c32 (centres undefined) | 1.3 | 4 | 87* | 15 | -2
O=C(Nc1ccc(F)cc1)N1CCC(c2nc3c(nnn3Cc3cccc(Cl)c3)c(=O)[nH]2)CC1 | 1.3 | -1 | 100* | 13 | 0
Cc1cccc(N=C2N=C(N)c3ccccc32)c1 | 1 | 6 | x | 33* | -19
C=C(C)COc1ccc(-c2nc(N)ncc2Oc2ccccc2OC)c(O)c1 | 1 | -16 | -1 | 20 | -4
